From ChEMBL document CHEMBL1641587, “Indole-3-piperazinyl derivatives: novel chemical class of 5-HT(6) receptor antagonists” (Bioorg Med Chem Lett, 2011)
Activity calls are given as the source filed them. The calls are words filed in the database; no cut-off is given here.

How the values were obtained:
[1] = biological target: T1, 5-hydroxytryptamine receptor 6 (Homo sapiens, UniProt P50406); test: Displacement of [3H]LSD from human cloned 5HT6 receptor expressed in human HeLa cells by glass fiber filtration assay; type: cell-based
T1 sequence (P50406 whole entry): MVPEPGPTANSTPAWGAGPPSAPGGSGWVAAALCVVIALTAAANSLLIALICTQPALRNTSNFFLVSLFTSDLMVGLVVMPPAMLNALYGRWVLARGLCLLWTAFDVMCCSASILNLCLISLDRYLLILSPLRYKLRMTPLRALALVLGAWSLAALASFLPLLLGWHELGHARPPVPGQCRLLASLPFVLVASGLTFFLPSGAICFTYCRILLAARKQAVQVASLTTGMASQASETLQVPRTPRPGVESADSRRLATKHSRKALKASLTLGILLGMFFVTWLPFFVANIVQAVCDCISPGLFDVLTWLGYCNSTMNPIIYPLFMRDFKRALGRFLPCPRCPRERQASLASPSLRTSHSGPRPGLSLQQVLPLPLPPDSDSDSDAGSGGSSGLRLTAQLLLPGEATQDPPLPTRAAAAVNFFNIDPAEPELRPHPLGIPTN
How it was run: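 Radioligand binding to human cloned 5-HT6 receptors stably expressed in HeLa cells. Ki values were determined.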

[2] = Selectivity ratio of IC50 for dopamine D2 receptor to IC50 for human recombinant 5HT6 receptor
[3] = Selectivity ratio of IC50 for SERT to IC50 for human recombinant 5HT6 receptor
[4] = biological target: T1, 5-hydroxytryptamine receptor 6; test: Antagonist activity at human recombinant 5HT6 receptor expressed in CHO cells assessed as inhibition of 5-HT-stimulated cAMP accumulation by luminometry; type: functional, cell-based
How it was run: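 Non-radioactive cell-based functional assay in CHO cells expressing 5-HT6 receptor; antagonism read as inhibition of 5-HT-stimulated cAMP accumulation. IC50 and Kb values derived, each the mean of two experiments.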

[5] = Selectivity ratio of IC50 for NET to IC50 for human recombinant 5HT6 receptor
[6] = Selectivity ratio of IC50 for histamine H1 receptor to IC50 for human recombinant 5HT6 receptor
[7] = Metabolic stability in Wistar rat liver microsomes at 2.5 uM after 0.5 hrs; type: ADME, Microsome
How it was run: (§1)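 Wistar rat or human liver microsomes were incubated with 2.5 µM compound for 0.5 h, and % metabolized was measured.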

[8] = Cmax in Wistar rat at 5 mg/kg, po; type: ADME, organism-based; design: dose 5 mg/kg, route oral; details: in vivo
How it was run: (§2)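 Fasted male Wistar rats received a 5 mg/kg dose orally or iv, with water for injection as vehicle for both routes. n = 3 per route. Plasma parameters were derived per route: AUC, Cmax, t1/2, Vz, clearance, and oral bioavailability (F).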

[9] = Clearance in Wistar rat at 5 mg/kg, iv; type: ADME, organism-based; design: dose 5 mg/kg, route intravenous; details: in vivo; how it was run: as §2
[10] = AUC in Wistar rat at 5 mg/kg, iv; type: ADME, organism-based; design: dose 5 mg/kg, route intravenous; details: plasma; how it was run: as §2
[11] = system: Rattus norvegicus; test: Cognitive enhancing effect in Wistar rat at 10 mg/kg, po by novel object recognition test; type: functional, organism-based; design: dose 10 mg/kg
How it was run: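 Novel object recognition test in male Wistar rats. Drug or vehicle (PEG 400 50% v/v, 1 mL/kg) was given p.o. 60 min before the test, n=6-9/group. Read-out was exploration time of the familiar versus the novel object, given as mean SEM and analysed by paired t test.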

[12] = system: Rattus norvegicus; test: Apparent volume of distribution in Wistar rat at 5 mg/kg, po; type: ADME, organism-based; design: dose 5 mg/kg, route oral; details: in vivo; how it was run: as §2
[13] = Clearance in Wistar rat at 5 mg/kg, po; type: ADME, organism-based; design: dose 5 mg/kg, route oral; details: in vivo; how it was run: as §2
[14] = AUC in Wistar rat at 5 mg/kg, po; type: ADME, organism-based; design: dose 5 mg/kg, route oral; details: plasma; how it was run: as §2
[15] = biological target: Cytochrome P450 3A4 (Homo sapiens, UniProt P08684); test: Inhibition of human CYP3A4; type: ADME
Sequence of Cytochrome P450 3A4 (P08684 whole entry, canonical isoform): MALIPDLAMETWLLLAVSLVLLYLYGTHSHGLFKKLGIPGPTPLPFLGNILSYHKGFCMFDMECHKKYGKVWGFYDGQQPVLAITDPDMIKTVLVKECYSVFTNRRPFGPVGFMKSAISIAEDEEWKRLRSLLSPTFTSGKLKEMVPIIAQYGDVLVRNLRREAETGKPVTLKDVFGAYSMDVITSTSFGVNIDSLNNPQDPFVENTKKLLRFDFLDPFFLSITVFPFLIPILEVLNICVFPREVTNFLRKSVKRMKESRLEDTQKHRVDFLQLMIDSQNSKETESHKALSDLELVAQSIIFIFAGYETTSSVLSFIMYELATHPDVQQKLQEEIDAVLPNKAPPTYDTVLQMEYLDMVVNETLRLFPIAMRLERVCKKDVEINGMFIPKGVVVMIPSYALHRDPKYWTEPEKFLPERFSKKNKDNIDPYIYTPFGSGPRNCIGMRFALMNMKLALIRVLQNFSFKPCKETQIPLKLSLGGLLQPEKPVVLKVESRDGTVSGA
How it was run: (§3)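 Isoform-selective assays using heterologously expressed human CYP2D6 or CYP3A4. IC50 is the mean of duplicate determinations.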

[16] = biological target: Cytochrome P450 2D6 (Homo sapiens, UniProt P10635); test: Inhibition of human CYP2D6; type: ADME; how it was run: as §3
Sequence of Cytochrome P450 2D6 (P10635 whole entry): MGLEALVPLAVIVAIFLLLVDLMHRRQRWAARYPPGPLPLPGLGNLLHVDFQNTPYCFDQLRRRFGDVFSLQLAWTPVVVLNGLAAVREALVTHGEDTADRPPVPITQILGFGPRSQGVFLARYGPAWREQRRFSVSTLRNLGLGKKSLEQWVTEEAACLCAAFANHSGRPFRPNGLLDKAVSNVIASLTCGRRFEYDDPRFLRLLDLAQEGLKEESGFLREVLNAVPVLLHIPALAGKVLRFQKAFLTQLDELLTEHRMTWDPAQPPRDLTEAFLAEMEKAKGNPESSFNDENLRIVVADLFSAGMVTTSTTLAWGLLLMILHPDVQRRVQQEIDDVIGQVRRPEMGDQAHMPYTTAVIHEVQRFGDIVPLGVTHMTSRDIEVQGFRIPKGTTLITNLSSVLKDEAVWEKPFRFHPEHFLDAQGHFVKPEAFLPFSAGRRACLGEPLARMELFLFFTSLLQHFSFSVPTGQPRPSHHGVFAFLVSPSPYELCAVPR

[17] = Cmax in Wistar rat at 5 mg/kg, iv; type: ADME, organism-based; design: dose 5 mg/kg, route intravenous; details: in vivo; how it was run: as §2
[18] = Half life in Wistar rat at 5 mg/kg, iv; type: ADME, organism-based; design: dose 5 mg/kg, route intravenous; details: in vivo; how it was run: as §2
[19] = Apparent volume of distribution in Wistar rat at 5 mg/kg, iv; type: ADME, organism-based; design: dose 5 mg/kg, route intravenous; details: in vivo, read-out: Vz; how it was run: as §2
[20] = species on record: Rattus norvegicus; details: 10 mg/kg
[21] = Half life in Wistar rat at 5 mg/kg, po; type: ADME, organism-based; design: dose 5 mg/kg, route oral; details: in vivo; how it was run: as §2
[22] = Metabolic stability in human liver microsomes at 2.5 uM after 0.5 hrs; type: ADME, Microsome; how it was run: as §1
[23] = Oral bioavailability in Wistar rat at 5 mg/kg; type: ADME, organism-based; details: in vivo; how it was run: as §2

Molecule `CCN1CCN(c2cn(S(=O)(=O)c3ccc(C(C)C)cc3)c3ccc(Cl)cc23)CC1` has a Ki [1] of 30.5 nM.

`CCN1CCN(c2cn(S(=O)(=O)c3ccc4ccccc4c3)c3cc(Cl)ccc23)CC1` gave a Ki [1] of 25.5 nM.

Work on `CN1CCN(c2cn(S(=O)(=O)c3ccccc3Br)c3cc(Cl)ccc23)CC1` yielded a Ki [1] of 30.2 nM.

In the case of `CCN1CCN(c2cn(S(=O)(=O)c3ccc(C(C)C)cc3)c3ccc(Br)cc23)CC1`, the Ki [1] is reported as 30.1 nM.

`CCN1CCN(c2cn(S(=O)(=O)c3ccc(C(C)C)cc3)c3ccccc23)CC1` gave a Ki [1] of 8.6 nM.

`CN1CCN(c2cn(S(=O)(=O)c3ccccc3Br)c3ccccc23)CC1` gave a Ki [1] of 15.2 nM.

With `CC(C)c1ccc(S(=O)(=O)n2cc(N3CCN(C)CC3)c3cc(Br)ccc32)cc1` the Ki [1] was 23.2 nM.

`CN1CCN(c2cn(S(=O)(=O)c3ccccc3)c3ccccc23)CC1` showed a Ki [1] of 15.9 nM.

Molecule `CN1CCN(c2cn(S(=O)(=O)c3ccccc3Br)c3ccc(Br)cc23)CC1` has a Ki [1] of 10.2 nM.

Work on `CCN1CCN(c2cn(S(=O)(=O)c3ccc(F)cc3)c3ccc(Cl)cc23)CC1` yielded a Ratio IC50 [2] greater than 50, a Ratio IC50 [3] greater than 50 and an IC50 [4] of 1780 nM. The Kb [4] was 3.5 nM, the Ratio IC50 [5] was greater than 50 and the Ki [1] was 10.7 nM. The Ratio IC50 [6] was greater than 50.

Molecule `CCN1CCN(c2cn(S(=O)(=O)c3ccc(OC)cc3)c3cc(Cl)ccc23)CC1` has a Ki [1] of 82.3 nM.

`CN1CCN(c2cn(S(=O)(=O)c3cccc(Cl)c3)c3ccc(Br)cc23)CC1` gave a Ratio IC50 [2] greater than 50, a Ratio IC50 [3] greater than 50 and an IC50 [4] of 1530 nM. The Kb [4] was 3 nM, the Ratio IC50 [5] was greater than 50 and the Ki [1] was 7.8 nM. The Ratio IC50 [6] was greater than 50.

Work on `CCN1CCN(c2cn(S(=O)(=O)c3ccc(F)cc3)c3ccc(Br)cc23)CC1` yielded a Ki [1] of 10.6 nM.

`CCN1CCN(c2cn(S(=O)(=O)c3cc(OC)ccc3OC)c3cc(Cl)ccc23)CC1` showed a Ki [1] of 63.5 nM.

For `CN1CCN(c2cn(S(=O)(=O)c3cccc(Cl)c3)c3ccccc23)CC1`, the Ki [1] was 10.8 nM.

For `CC(C)c1ccc(S(=O)(=O)n2cc(N3CCN(C)CC3)c3ccccc32)cc1`, the % metabolism at 0.5 h, 2.5 µM [7] was 95%, the Cmax [8] was 40 ng/mL and the clearance [9] was 133 mL/min/kg. For the same molecule, the AUC [10] was 674 ng·h/mL, the Ratio IC50 [2] was greater than 50 and the Ratio IC50 [3] was greater than 50. For the same molecule, the Activity [11] was “Active”, the Vz [12] was 436 L/kg and the CL/F [13] was 2200 mL/min/kg. The AUC [14] was 59 ng·h/mL, the IC50 [15] was 5540 nM and the IC50 [16] was 39200 nM. It also gave an IC50 [4] of 310 nM, a Kb [4] of 0.53 nM and a Cmax [17] of 365 ng/mL. For the same molecule, the Ratio IC50 [5] was greater than 50, the half-life [18] was 4.47 h and the Ki [1] was 3.4 nM. The Vd [19] was 51.8 L/kg, the inhibition [20] was “Active” and the Ratio IC50 [6] was greater than 50. It also gave a half-life [21] of 2.35 h, a % metabolism at 0.5 h, 2.5 µM [22] of 80% and a bioavailability [23] of 8%.

For `CC(C)c1ccc(S(=O)(=O)n2cc(N3CCN(C)CC3)c3ccc(Cl)cc32)cc1`, the Ki [1] was 55.3 nM.

Work on `CCN1CCN(c2cn(S(=O)(=O)c3ccccc3Br)c3ccc(Cl)cc23)CC1` yielded a Ki [1] of 20.3 nM.

In the case of `CN1CCN(c2cn(S(=O)(=O)c3ccc(F)cc3)c3ccccc23)CC1`, the % metabolism at 0.5 h, 2.5 µM [7] is reported as 99%, the Ratio IC50 [2] is reported as greater than 50 and the Ratio IC50 [3] is reported as greater than 50. The IC50 [15] was 4770 nM, the IC50 [16] was 26400 nM and the IC50 [4] was 292 nM. It also gave a Kb [4] of 0.5 nM, a Ratio IC50 [5] greater than 50 and a Ki [1] of 11.8 nM. For the same molecule, the Ratio IC50 [6] was greater than 50 and the % metabolism at 0.5 h, 2.5 µM [22] was 85%.

`CN1CCN(c2cn(S(=O)(=O)c3ccc(F)cc3)c3ccc(Br)cc23)CC1` showed a % metabolism at 0.5 h, 2.5 µM [7] of 99%, a Ratio IC50 [2] greater than 50 and a Ratio IC50 [3] greater than 50. For the same molecule, the IC50 [15] was 4610 nM, the IC50 [16] was 28800 nM and the IC50 [4] was 322 nM. The Kb [4] was 0.6 nM, the Ratio IC50 [5] was greater than 50 and the Ki [1] was 9.2 nM. The Ratio IC50 [6] was greater than 50 and the % metabolism at 0.5 h, 2.5 µM [22] was 96%.
